Results reported in ChEMBL document CHEMBL1122798, “Trypanocidal 1,3-arylene diketone bis(guanylhydrazone)s. Structure-activity relationships among substituted and heterocyclic analogues” (1984).

Columns and labels:
Assay type in all cases: functional
Mus musculus [1] = assay: Compound was tested for Trypanocidal Activity in mice at 6 mg/kg; 14/20
Mus musculus [2] = organism: Mus musculus; assay: Effective dose against Trypanosoma brucei infection in mice
How it was run: (§1)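 Female Swiss-Webster mice (20–25 g) were infected ip with 5×10^4 T. brucei EATRO 110 organisms in fresh mouse blood diluted with minimum essential medium. Groups of 5 or 10 received a single ip dose in normal saline (solution or milled suspension, 20 μL/g) 6 h post-infection. Deaths within 72 h were scored as toxic. Survivors aparasitemic at 28 days (tail-blood wet films, phase contrast) counted as cures. ED50 was computed by Bliss/Litchfield–Wilcoxon, excluding toxic dosages.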

Mus musculus [3] = assay: Compound was tested for Trypanocidal Activity in mice at 60 mg/kg; 0/5
Mus musculus [4] = assay: Compound was tested for Trypanocidal Activity in mice at 1.5 mg/kg; 0/15
Mus musculus [5] = assay: Compound was tested for Trypanocidal Activity in mice at 40 mg/kg; 10/10
Mus musculus [6] = assay: Compound was tested for Trypanocidal Activity in mice at 25 mg/kg; 8/10
Mus musculus [7] = assay: Compound was tested for Trypanocidal Activity in mice at 100 mg/kg; 0/5
Mus musculus [8] = assay: Compound was tested for Trypanocidal Activity in mice at 2.5 mg/kg; 3/20
Mus musculus [9] = assay: Compound was tested for Trypanocidal Activity in mice at 15 mg/kg; 9/10
Mus musculus [10] = assay: Compound was tested for Trypanocidal Activity in mice at 10 mg/kg; 10/10
Mus musculus [11] = assay: Compound was tested for Trypanocidal Activity in mice at 4 mg/kg; 11/20
Mus musculus [12] = assay: Compound was tested for Trypanocidal Activity in mice at 60 mg/kg; 2/5
Mus musculus [13] = assay: Compound was tested for Trypanocidal Activity in mice at 40 mg/kg; 0/10
Mus musculus [14] = assay: Compound was tested for Trypanocidal Activity in mice at 4 mg/kg; 10/20
Mus musculus [15] = assay: Compound was tested for Trypanocidal Activity in mice at 6 mg/kg; 17/20
Mus musculus [16] = assay: Compound was tested for Trypanocidal Activity in mice at 15 mg/kg; 19/20
Mus musculus [17] = assay: Compound was tested for Trypanocidal Activity in mice at 60 mg/kg; 3/5
Mus musculus [18] = assay: Compound was tested for Trypanocidal Activity in mice at 1.5 mg/kg; 0/10
Mus musculus [19] = assay: Compound was tested for Trypanocidal Activity in mice at 2.5 mg/kg; 1/10
Mus musculus [20] = assay: Compound was tested for Trypanocidal Activity in mice at 25 mg/kg; 18/20
Mus musculus [21] = assay: Compound was tested for Trypanocidal Activity in mice at 10 mg/kg; 20/20
Mus musculus [22] = assay: Compound was tested for Trypanocidal Activity in mice at 25 mg/kg; 10/10
Mus musculus [23] = assay: Compound was tested for Trypanocidal Activity in mice at 2.5 mg/kg; 5/30
Mus musculus [24] = assay: Compound was tested for Trypanocidal Activity in mice at 60 mg/kg; toxic deaths; 1/10
Mus musculus [25] = assay: Compound was tested for Trypanocidal Activity in mice at 4 mg/kg; 10/30
Mus musculus [26] = assay: Compound was tested for Trypanocidal Activity in mice at 6 mg/kg; 14/30
Mus musculus [27] = assay: Compound was tested for Trypanocidal Activity in mice at 15 mg/kg; 10/10
Mus musculus [28] = assay: Compound was tested for Trypanocidal Activity in mice at 1.5 mg/kg; 0/20
Mus musculus [29] = assay: Tested for Trypanocidal Activity in mice at 10 mg/kg; 17/20; how it was run: as §1
Mus musculus [30] = assay: Compound was tested for Trypanocidal Activity in mice at 25 mg/kg; 0/5
Mus musculus [31] = assay: Compound was tested for Trypanocidal Activity in mice at 40 mg/kg; 0/5
Mus musculus [32] = assay: Compound was tested for Trypanocidal Activity in mice at 15 mg/kg; 0/5
Mus musculus [33] = assay: Compound was tested for Trypanocidal Activity in mice at 6 mg/kg; 0/10
Mus musculus [34] = assay: Compound was tested for Trypanocidal Activity in mice at 40 mg/kg; 1/5
Mus musculus [35] = assay: Compound was tested for Trypanocidal Activity in mice at 15 mg/kg; 11/20
Mus musculus [36] = assay: Compound was tested for Trypanocidal Activity in mice at 10 mg/kg; 1/20
Mus musculus [37] = assay: Compound was tested for Trypanocidal Activity in mice at 25 mg/kg; 4/5
Mus musculus [38] = assay: Compound was tested for Trypanocidal Activity in mice at 100 mg/kg; 1/5
Mus musculus [39] = assay: Compound was tested for Trypanocidal Activity in mice at 4 mg/kg; 24/45
Mus musculus [40] = assay: Compound was tested for Trypanocidal Activity in mice at 2.5 mg/kg; 6/25
Mus musculus [41] = assay: Compound was tested for Trypanocidal Activity in mice at 10 mg/kg; 22/30
Mus musculus [42] = assay: Compound was tested for Trypanocidal Activity in mice at 6 mg/kg; 32/45
Mus musculus [43] = assay: Compound was tested for Trypanocidal Activity in mice at 40 mg/kg; 9/10
Mus musculus [44] = assay: Compound was tested for Trypanocidal Activity in mice at 60 mg/kg; 7/10; how it was run: as §1
Mus musculus [45] = assay: Compound was tested for Trypanocidal Activity in mice at 40 mg/kg; 5/5
Mus musculus [46] = assay: Compound was tested for Trypanocidal Activity in mice at 6 mg/kg; 10/10
Mus musculus [47] = assay: Compound was tested for Trypanocidal Activity in mice at 0.15 mg/kg; 6/20
Mus musculus [48] = assay: Compound was tested for Trypanocidal Activity in mice at 1.0 mg/kg; 9/10
Mus musculus [49] = assay: Compound was tested for Trypanocidal Activity in mice at 15 mg/kg; 3/5
Mus musculus [50] = assay: Compound was tested for Trypanocidal Activity in mice at 0.06 mg/kg; 0/10
Mus musculus [51] = assay: Compound was tested for Trypanocidal Activity in mice at 0.25 mg/kg; 28/40
Mus musculus [52] = assay: Compound was tested for Trypanocidal Activity in mice at 0.4 mg/kg; 24/45
Mus musculus [53] = assay: Compound was tested for Trypanocidal Activity in mice at 150 mg/kg; 3/5
Mus musculus [54] = assay: Compound was tested for Trypanocidal Activity in mice at 1.5 mg/kg; 19/20
Mus musculus [55] = assay: Compound was tested for Trypanocidal Activity in mice at 10 mg/kg; 5/5
Mus musculus [56] = assay: Compound was tested for Trypanocidal Activity in mice at 0.1 mg/kg; 1/10
Mus musculus [57] = assay: Compound was tested for Trypanocidal Activity in mice at 60 mg/kg; 5/5
Mus musculus [58] = assay: Compound was tested for Trypanocidal Activity in mice at 4 mg/kg; 10/10
Mus musculus [59] = assay: Compound was tested for Trypanocidal Activity in mice at 25 mg/kg; 3/5
Mus musculus [60] = assay: Compound was tested for Trypanocidal Activity in mice at 2.5 mg/kg; 9/10
Mus musculus [61] = assay: Compound was tested for Trypanocidal Activity in mice at 0.6 mg/kg; 23/25
Mus musculus [62] = assay: Compound was tested for Trypanocidal Activity in mice at 100 mg/kg; 5/5

## C/C(=N\NC(=N)N)c1cc(C)cc(/C(C)=N/NC(=N)N)c1.Cl
Mus musculus [1]
  Cures/total: 14
Mus musculus [2]
  ED50: 4.1 mg/kg
Mus musculus [3]
  Cures/total: 0
Mus musculus [4]
  Cures/total: 0
Mus musculus [5]
  Cures/total: 10
Mus musculus [6]
  Cures/total: 8
Mus musculus [7]
  Cures/total: 0
Mus musculus [8]
  Cures/total: 3
Mus musculus [9]
  Cures/total: 9
Mus musculus [10]
  Cures/total: 10
Mus musculus [11]
  Cures/total: 11

## C/C(=N\NC(=N)N)c1cc(I)cc(/C(C)=N/NC(=N)N)c1.Cl
Mus musculus [7]
  Cures/total: 0
Mus musculus [12]
  Cures/total: 2
Mus musculus [13]
  Cures/total: 0

## C/C(=N\NC(=N)N)c1cccc(/C(C)=N/NC(=N)N)n1.Cl
Mus musculus [2]
  ED50: 4.1 mg/kg
Mus musculus [5]
  Cures/total: 10
Mus musculus [14]
  Cures/total: 10
Mus musculus [7]
  Cures/total: 0
Mus musculus [15]
  Cures/total: 17
Mus musculus [16]
  Cures/total: 19
Mus musculus [17]
  Cures/total: 3
Mus musculus [18]
  Cures/total: 0
Mus musculus [19]
  Cures/total: 1
Mus musculus [20]
  Cures/total: 18
Mus musculus [21]
  Cures/total: 20

## CCO.COc1cc(/C(C)=N/NC(=N)N)cc(/C(C)=N/NC(=N)N)c1.Cl
Mus musculus [22]
  Cures/total: 10
Mus musculus [23]
  Cures/total: 5
Mus musculus [2]
  ED50: 5.4 mg/kg
Mus musculus [5]
  Cures/total: 10
Mus musculus [24]
  Cures/total: 1
Mus musculus [25]
  Cures/total: 10
Mus musculus [26]
  Cures/total: 14
Mus musculus [7]
  Cures/total: 0
Mus musculus [27]
  Mice cured (number): 10
Mus musculus [28]
  Cures/total: 0
Mus musculus [29]
  Cures/total: 17

## C/C(=N\NC(=N)N)c1cccc(/C(C)=N/NC(=N)N)c1N.Cl
Mus musculus [30]
  Cures/total: 0
Mus musculus [31]
  Cures/total: 0
Mus musculus [32]
  Cures/total: 0

## C/C(=N\NC(=N)N)c1cncc(/C(C)=N/NC(=N)N)c1.Cl
Mus musculus [33]
  Cures/total: 0
Mus musculus [34]
  Cures/total: 1
Mus musculus [35]
  Cures/total: 11
Mus musculus [36]
  Cures/total: 1
Mus musculus [37]
  Cures/total: 4

## C/C(=N\NC(=N)N)c1cccc(/C(C)=N/NC(=N)N)c1.Cl [BIS(GUANYLHYDRAZONE) ;2M HYDROCHLORIDE]
Mus musculus [38]
  Cures/total: 1
Mus musculus [22]
  Cures/total: 10
Mus musculus [2]
  ED50: 4.2 mg/kg
Mus musculus [39]
  Cures/total: 24
Mus musculus [40]
  Cures/total: 6
Mus musculus [41]
  Cures/total: 22
Mus musculus [42]
  Cures/total: 32
Mus musculus [18]
  Cures/total: 0
Mus musculus [43]
  Cures/total: 9
Mus musculus [44]
  Cures/total: 7
Mus musculus [27]
  Mice cured (number): 10

## CC(=O)NCC(=O)O.N=C(N)c1ccc(/N=N/Nc2ccc(C(=N)N)cc2)cc1 [DIMINAZEN ACETURATE]
Mus musculus [45]
  Cures/total: 5
Mus musculus [2]
  ED50: 0.24 mg/kg
Mus musculus [46]
  Cures/total: 10
Mus musculus [47]
  Cures/total: 6
Mus musculus [48]
  Cures/total: 9
Mus musculus [49]
  Cures/total: 3
Mus musculus [50]
  Cures/total: 0
Mus musculus [51]
  Cures/total: 28
Mus musculus [52]
  Cures/total: 24
Mus musculus [53]
  Cures/total: 3
Mus musculus [54]
  Cures/total: 19
Mus musculus [55]
  Cures/total: 5
Mus musculus [56]
  Cures/total: 1
Mus musculus [57]
  Cures/total: 5
Mus musculus [58]
  Cures/total: 10
Mus musculus [59]
  Cures/total: 3
Mus musculus [60]
  Cures/total: 9
Mus musculus [61]
  Cures/total: 23
Mus musculus [62]
  Cures/total: 5
